Shown are actives, neighbours in structure and some others; about 3.1% of the full set was active somewhere.
HKDC1 inh: inhibitors of human hexokinase HKDC1; Q2TB90; recombinant HKDC1, G6PDH/diaphorase resazurin coupled fluorescence; inhibition, % at 20 µM; actives 0.16% (n = 340,000); AID 493160;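 active = inhibition above about 35% when tested at 20 µM, limit read from the data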;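 also: plate controls were DMSO wells with enzyme for no effect and DMSO wells lacking enzyme for full effect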
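test system = in-house recombinant HK5 (HKDC1) enzyme | amount = HKDC1 at 5 µg/mL | control set = DMSO-enzyme wells negative, buffer-substituted wells positive | compound = one dose of 20 µM, 1% DMSO | schedule = reaction time 90 min, room temperature, protected from light | technique = resorufin fluorescence at 613 nm | reagent = glucose with 1 mM ATP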
Hsp70 activator: switches on Hsp70 transcription; HeLa Hsp70 promoter luciferase reporter, luminescence; scaled: vehicle 0, proteasome-inhibitor control 100%; activation, % at 10 µM; actives 0.04% (n = 200,000);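 active = activation above the mean across all tested compounds plus 3 SD, cutoff set per campaign, cut at about 5.5% in these data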;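 also: 100% = MG132 at 30 µM as the positive control and 0% = DMSO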
HSF1 activator: increases HSF-1 driven luciferase reporter signal. actives 1.7% (n = 300,000). NIH3T3-HGL HSF-1 luciferase reporter, MG132, 8 h; 100% = twice DMSO control signal. activation, % at 9 µM;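 active = mean replicate activation of at least 50% with a set share of replicates each reaching 50%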;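 also: 0% = median of the neutral control wells and 100% = twice that signal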
HSF1 inh: HSF1 inhibition; AID 2098; NIH3T3-HGL HSE-luciferase, MG132-induced, luminescence 8 h; active compounds read low; actives 0.77% (n = 300,000); activity change, negative = inhibition, % at 7.5 µM (by protocol);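 active = more than half of replicate wells show activity change below -50%, luminescence cut by over half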;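 also: luciferase reports HSF-1 transcriptional activity via heat shock element; 0% = median of DMSO wells and -100% = zero luminescence signal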
HSP90 inh: HSP90 refolding inhibition in rabbit reticulocyte lysate | luciferase refolding luminescence, 3 h | actives 0.91% (n = 290,000) | inhibition, % at 5.6 µM;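 active = inhibition above the screen-wide mean plus 3 SD, computed separately per campaign, cut at about 16% in these data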;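 also: 0% = DMSO wells and 100% = 60 µM geldanamycin wells; inhibitors lower the luminescence because luciferase stays unfolded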
Tb hexokinase: blocks Trypanosoma brucei hexokinase 1 activity | recombinant TbHK1, G6PDH-coupled NADH A340 | inhibition, % at 10 µM | actives 0.11% (n = 220,000);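 active = inhibition of 50% or more in the single-dose primary screen; inactive = inhibition below 50%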
HSP90 inh confirm: confirmation of HSP90 inhibitors. AID 1846. inhibition, % at 5.9 µM. actives 64% (n = 2,300). shares compounds with HSP90 inh. rabbit reticulocyte lysate, luciferase refolding luminescence, 3 h; in the data active = inhibition above about 18%;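 also: 0% = vehicle wells and 100% = reference inhibitor wells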
luciferase ctr: blocks native firefly luciferase in HSP90 counter-screen. inhibition, % at 5.9 µM. shares compounds with HSP90 inh. purified native firefly luciferase, luminescence. actives 48% (n = 2,300). AID 1847;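 active = inhibition above the mean inhibition of all tested sample wells plus 3 SD, cut at about 10% in these data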;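 also: 0% = DMSO with luciferase and 100% = wells lacking luciferase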
Target sequence (P08659 whole entry, looked up): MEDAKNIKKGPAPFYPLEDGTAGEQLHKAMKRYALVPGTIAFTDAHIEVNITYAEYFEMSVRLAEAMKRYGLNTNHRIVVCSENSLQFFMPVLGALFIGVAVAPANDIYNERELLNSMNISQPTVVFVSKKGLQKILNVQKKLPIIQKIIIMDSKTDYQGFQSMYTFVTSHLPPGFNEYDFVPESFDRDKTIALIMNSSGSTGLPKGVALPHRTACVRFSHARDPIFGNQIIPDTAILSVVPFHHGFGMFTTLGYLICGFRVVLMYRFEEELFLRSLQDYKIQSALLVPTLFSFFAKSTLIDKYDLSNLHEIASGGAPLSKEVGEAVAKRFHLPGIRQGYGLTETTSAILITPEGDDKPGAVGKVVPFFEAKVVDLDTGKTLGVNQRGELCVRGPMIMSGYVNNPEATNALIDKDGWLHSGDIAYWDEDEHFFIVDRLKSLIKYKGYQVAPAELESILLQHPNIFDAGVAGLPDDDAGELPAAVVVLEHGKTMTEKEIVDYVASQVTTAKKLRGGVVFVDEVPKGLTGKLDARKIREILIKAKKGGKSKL
* hit, by the source's call.

`CCn1ccc(C(=O)Nc2ccc3c(c2)CCC3)n1` gave HKDC1 inh 5, HSF1 activator 29, HSF1 inh 40, HSP90 inh 19*, HSP90 inh confirm 30* and luciferase ctr 15*.
`CSc1nsc(SCC(=O)NCc2ccccc2)n1` gave HKDC1 inh 1, HSF1 activator -4, HSF1 inh -2 and HSP90 inh 1.
Cc1ccc(S(=O)(=O)NCCCNS(=O)(=O)c2ccccc2)cc1 was read as HKDC1 inh -1, HSF1 activator -13, HSF1 inh -1, HSP90 inh 25*, HSP90 inh confirm -7 and luciferase ctr -8.
`COC(=O)c1nnn(CC(=O)NC(=O)Nc2ccccc2)c1C(=O)OC` gave HKDC1 inh 6, Hsp70 activator -1, HSF1 activator -7, HSF1 inh -5, HSP90 inh -4 and Tb hexokinase 3.
For O=C(COC(=O)[C@H](Cc1c[nH]c2ccccc12)NC(=O)c1ccc(Cl)cc1)Nc1ccc2c(c1)OCO2 the results were HKDC1 inh 9, Hsp70 activator 0, HSF1 activator 18, HSF1 inh 12, HSP90 inh 7 and Tb hexokinase 5.
CCCCC[C@H]1CN(Cc2ccc(OC)cc2)C(=O)[C@@H]1CC(=O)NCc1ccccc1 was read as HKDC1 inh -2, HSF1 activator 13, HSF1 inh -1 and HSP90 inh -4.
`CC1CCC/C(=C\Nc2ccc(C(=O)O)cc2)C1=O` (configuration not stated) gave HKDC1 inh -3, Hsp70 activator 0, HSF1 activator -22, HSF1 inh -9, HSP90 inh 37*, Tb hexokinase -42, HSP90 inh confirm 61* and luciferase ctr 22*.
COC(=O)c1ccc(NC(=O)c2ccc(C)cc2)o1 was read as HKDC1 inh -2, Hsp70 activator 0, HSF1 activator inconclusive, HSF1 inh 17, HSP90 inh 30*, Tb hexokinase -1, HSP90 inh confirm 37* and luciferase ctr -16.
For CC(OC(=O)/C=C/c1ccccc1)C(=O)Nc1cccc(C#N)c1 (configuration not stated) the results were HKDC1 inh -3, HSF1 activator -8 and HSF1 inh -4.
`COc1ccccc1P(=O)(c1ccccc1)c1ccc([N+](=O)[O-])cc1` (configuration not stated) gave HKDC1 inh 3, HSF1 activator 18, HSF1 inh 5 and HSP90 inh -4.
`Cc1cc(/C=N/Nc2nc(N)ncc2[N+](=O)[O-])c(C)n1-c1cccc(C(F)(F)F)c1` gave HSF1 activator -4, HSF1 inh -2, HSP90 inh 34*, Tb hexokinase -22, HSP90 inh confirm 29* and luciferase ctr 16*.
`COc1cc(C(=O)NCCOc2ccccc2C)c(Br)c(OC)c1OC` gave HKDC1 inh -6, Hsp70 activator 0, HSF1 activator 13, HSF1 inh 11, HSP90 inh -3 and Tb hexokinase 26.
For CCOC(=O)c1sc2nc3c(cc2c1N)COC(C(C)C)C3 (configuration not stated) the results were HKDC1 inh 6, Hsp70 activator 0, HSF1 activator -69, HSF1 inh -60*, HSP90 inh 25*, Tb hexokinase -4, HSP90 inh confirm 44* and luciferase ctr 41*.
Screening COCCn1c(C)cc(C(=O)Cn2nc(C(=O)O)c3ccccc3c2=O)c1C returned HKDC1 inh -8, Hsp70 activator 0, HSF1 activator -30, HSF1 inh -17, HSP90 inh 67*, Tb hexokinase 1, HSP90 inh confirm 75* and luciferase ctr 1.
`COc1cccc(C(=O)Nc2cc(C)nn2-c2ccccc2)c1OC` gave HKDC1 inh -2, HSF1 activator -7, HSF1 inh 13 and HSP90 inh 1.
Screening CCOC(=O)CN1C(=O)S/C(=C/C=C/c2ccc(N(C)C)cc2)C1=O returned HKDC1 inh 13, Hsp70 activator 0, HSF1 activator 7, HSF1 inh -7, HSP90 inh 39*, Tb hexokinase -8, HSP90 inh confirm -5 and luciferase ctr -25.
Screening Cc1cc(C(=O)NC2CCCN(Cc3ccc(Cl)cc3)C2)c(C)o1 (configuration not stated) returned HKDC1 inh 1, HSF1 activator 6, HSF1 inh 3 and HSP90 inh 3.
Screening Cn1c(-c2ccccc2)cnc1SCC(=O)N1CCCCC1 returned HKDC1 inh -5, Hsp70 activator 0, HSF1 activator inconclusive, HSF1 inh 16, HSP90 inh 33*, Tb hexokinase -1, HSP90 inh confirm 64* and luciferase ctr 56*.
Cc1cccc(C(=O)O/N=C(\N)c2ccccn2)c1 was read as HKDC1 inh 0, HSF1 activator -52, HSF1 inh -49, HSP90 inh 61*, HSP90 inh confirm 61* and luciferase ctr 83*.
`CCOc1cccc(CN2CCCC(N3CCc4cc(OC)c(OC)cc4C3)C2)c1O` (configuration not stated) gave HKDC1 inh 1, HSF1 activator 3, HSF1 inh 0 and HSP90 inh 0.
Screening N/C(=N\OCc1ccc([N+](=O)[O-])cc1)c1ccccn1 returned HKDC1 inh -3, Hsp70 activator 0, HSF1 activator -48, HSF1 inh -43, HSP90 inh 84*, Tb hexokinase -3, HSP90 inh confirm 91* and luciferase ctr 86*.
For COc1ccc(S(=O)(=O)N2CCCC2CNC(=O)C(=O)NCc2cccs2)cc1 (configuration not stated) the results were HKDC1 inh 2, HSF1 activator 1 and HSF1 inh -2.
Screening COC(=O)c1ccccc1NC(=O)COC(=O)Cc1ccc(S(=O)(=O)N2CCOCC2)s1 returned HKDC1 inh 1.
For Cc1ccc(C(=O)Nc2ncc(C)s2)s1 the results were HKDC1 inh -7, HSF1 activator 70*, HSF1 inh 30, HSP90 inh 29*, HSP90 inh confirm 50* and luciferase ctr 40*.
`COCCN(C(=O)c1csnn1)C(C(=O)NC1CCCCC1)c1ccccc1` (configuration not stated) gave HKDC1 inh 0, HSF1 activator 5, HSF1 inh -9 and HSP90 inh -4.
`Cc1cccc(C(=O)OCC(=O)c2csc(N3CCCCC3)n2)c1[N+](=O)[O-]` gave HKDC1 inh 0.

Bioassay records as filed in PubChem BioAssay.
